ChEMBL document CHEMBL3627690, “Scaffold-Hopping and Structure-Based Discovery of Potent, Selective, And Brain Penetrant N-(1H-Pyrazol-3-yl)pyridin-2-amine Inhibitors of Dual Leucine Zipper Kinase (DLK, MAP3K12)” (J Med Chem, 2015)
Calls of active or inactive are those of the source. The calls are words filed in the database; no cut-off is given here.

Key:
[1] = target: MAP kinase-activated protein kinase 2 (Homo sapiens) (UniProt P49137); test: Inhibition of MAPKAPK2 (unknown origin) at 1 uM by FRET method
Procedure, shortened: (§1)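 SelectScreen panel of 58 kinases, each tested at a single 1 µM compound concentration. Read-out was Z′-LYTE FRET of labeled peptide phosphorylation, run by the vendor's protocols, reported as percent inhibition.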

[2] = target: T1, Mitogen-activated protein kinase kinase kinase 12 (Homo sapiens, UniProt Q12852); test: Inhibition of N-terminally GST- tagged human DLK catalytic domain (1 to 520 amino acids) using N-terminally HIS-tagged MKK4 K131M as substrate incubated for 60 mins by TR-FRET assay
T1 sequence (Q12852 whole entry): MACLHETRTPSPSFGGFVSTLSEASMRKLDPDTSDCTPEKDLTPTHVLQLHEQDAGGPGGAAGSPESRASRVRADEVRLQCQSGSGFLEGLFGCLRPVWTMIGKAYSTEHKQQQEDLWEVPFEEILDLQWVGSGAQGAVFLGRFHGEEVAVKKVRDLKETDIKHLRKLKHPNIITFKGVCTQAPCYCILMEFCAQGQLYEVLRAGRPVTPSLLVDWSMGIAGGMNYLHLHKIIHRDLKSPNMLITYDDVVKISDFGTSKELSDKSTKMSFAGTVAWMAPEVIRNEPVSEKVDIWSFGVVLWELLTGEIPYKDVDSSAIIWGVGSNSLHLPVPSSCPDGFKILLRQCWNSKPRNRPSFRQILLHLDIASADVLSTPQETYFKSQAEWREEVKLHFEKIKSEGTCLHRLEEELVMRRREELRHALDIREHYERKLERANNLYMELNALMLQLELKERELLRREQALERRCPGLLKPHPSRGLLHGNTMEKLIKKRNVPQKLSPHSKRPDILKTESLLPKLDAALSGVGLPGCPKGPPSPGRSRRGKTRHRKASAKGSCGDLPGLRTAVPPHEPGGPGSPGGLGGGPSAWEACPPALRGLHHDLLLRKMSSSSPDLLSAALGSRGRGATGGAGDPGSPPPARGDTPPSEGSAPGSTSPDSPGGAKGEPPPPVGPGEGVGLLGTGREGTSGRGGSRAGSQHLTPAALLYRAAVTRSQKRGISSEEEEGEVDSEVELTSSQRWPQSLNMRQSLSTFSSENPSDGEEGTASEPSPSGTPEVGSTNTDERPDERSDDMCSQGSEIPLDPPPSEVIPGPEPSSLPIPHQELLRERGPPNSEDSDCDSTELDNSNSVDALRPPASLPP

[3] = Oral bioavailability in […] rat at 1 or 5 mg/kg; format: ADME, organism-based; details: in vivo
Procedure, shortened: (§2)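 Rat PK: iv dosing at 0.4 or 1 mg/kg as a 60% PEG solution, po dosing at 1 or 5 mg/kg as an aqueous suspension with 1% methylcellulose.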

[4] = Plasma clearance in […] rat at 0.4 or 1 mg/kg, iv and 1 or 5 mg/kg, po; format: ADME, organism-based; procedure, shortened: as §2
[5] = target: T2, Mitogen-activated protein kinase kinase kinase 12 (Homo sapiens) (UniProt Q12852); test: Inhibition of Flag DLK (unknown origin) transfected in HEK293 cells assessed as reduction of phosphorylation of MKK4 at 0.1 to 10 uM incubated for 5 hrs measured by Western blot analysis; format: cell-based
T2 sequence (whole entry): T1 sequence (Q12852 whole entry)
Procedure, shortened: (§3)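 HEK293 cells were transfected with Flag-tagged DLK, with kinase-dead DLK K152A as comparator, 24 h before compound addition. Cells were then exposed to compound for 5 h. Phospho-MKK4, phospho-MKK7, phospho-JNK and phospho-c-Jun were probed.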

[6] = target: T2, Mitogen-activated protein kinase kinase kinase 12 (Homo sapiens); test: Inhibition of Flag DLK (unknown origin) transfected in HEK293 cells assessed as reduction of phosphorylation of c-Jun at 0.1 to 10 uM incubated for 5 hrs measured by Western blot analysis; format: cell-based; procedure, shortened: as §3
[7] = target: Mitogen-activated protein kinase kinase kinase 9 (Homo sapiens, UniProt P80192); test: Inhibition of MLK1 (unknown origin) at 1 uM by FRET method
Procedure, shortened: (§4)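 Single-point screen at 1 uM against a panel of 58 representative kinases. Readout was labeled-peptide phosphorylation by FRET (Z′-LYTE), using the vendor's protocols.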

[8] = target: Mitogen-activated protein kinase 14 (Homo sapiens) (UniProt Q16539); test: Inhibition of p38alpha (unknown origin) at 1 uM by FRET method; procedure, shortened: as §4
[9] = target: Tyrosine-protein kinase SYK (Homo sapiens) (UniProt P43405); test: Inhibition of Syk (unknown origin) at 1 uM by FRET method; procedure, shortened: as §4
[10] = target: High affinity nerve growth factor receptor (Homo sapiens, UniProt P04629); test: Inhibition of TrkA (unknown origin) at 1 uM by FRET method; procedure, shortened: as §4
[11] = target: Glycogen synthase kinase-3 beta (Homo sapiens, UniProt P49841); test: Inhibition of GSK3beta (unknown origin) at 1 uM by FRET method; procedure, shortened: as §1
[12] = target: Insulin-like growth factor 1 receptor (Homo sapiens) (UniProt P08069); test: Inhibition of IGF1R (unknown origin) at 1 uM by FRET method; procedure, shortened: as §1
[13] = target: Interleukin-1 receptor-associated kinase 4 (Homo sapiens) (UniProt Q9NWZ3); test: Inhibition of IRAK4 (unknown origin) at 1 uM by FRET method; procedure, shortened: as §1
[14] = target: Tyrosine-protein kinase JAK3 (Homo sapiens) (UniProt P52333); test: Inhibition of JAK3 (unknown origin) at 1 uM by FRET method; procedure, shortened: as §1
[15] = target: Mitogen-activated protein kinase kinase kinase kinase 4 (Homo sapiens) (UniProt O95819); test: Inhibition of MAP4K4 (unknown origin) at 1 uM by FRET method; procedure, shortened: as §1
[16] = target: Mast/stem cell growth factor receptor Kit (Homo sapiens, UniProt P10721); test: Inhibition of Kit (unknown origin) by FRET method
[17] = target: Dual specificity mitogen-activated protein kinase kinase 4 (Homo sapiens, UniProt P45985); test: Inhibition of MKK4 (unknown origin) using KFMMTPpYVVTR substrate incubated for 1 hr measured by MpTPpYV probe-based fluorescence polarization assay
Procedure, shortened: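 MKK4 at 30 nM was incubated with 100 µM KFMMTPpYVVTR peptide, 5 µM ATP and 3.3 nM fluorescent MpTPpYV probe. Buffer was 50 mM HEPES pH 7.5 with 5 mM MgCl2 and 10 mM DTT. Reaction ran 1 h at 23 °C, was stopped with EDTA plus anti-phospho-JNK antibody, and read by FP (ex 633/em 670 nm). Activity was normalized to the positive control.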

[18] = target: Mitogen-activated protein kinase kinase kinase 11 (Homo sapiens, UniProt Q16584); test: Inhibition of MLK3 (unknown origin) by FRET method
Procedure, shortened: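 Biochemical IC50 determination from a 10-point dose-response in an enzymatic Z′-LYTE assay. Labeled-peptide phosphorylation was read by FRET under the vendor's protocols.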

[19] = target: Mitogen-activated protein kinase kinase kinase 10 (Homo sapiens, UniProt Q02779); details: 1 uM
HEK293 = test: Effect on total JNK protein level in HEK293 cells transfected with Flag DLK (unknown origin) at 0.1 to 10 uM incubated for 5 hrs by Western blot analysis; details: human, hek293, 5 h

Mitogen-activated protein kinase 14 (Homo sapiens), sequence (Q16539 whole entry): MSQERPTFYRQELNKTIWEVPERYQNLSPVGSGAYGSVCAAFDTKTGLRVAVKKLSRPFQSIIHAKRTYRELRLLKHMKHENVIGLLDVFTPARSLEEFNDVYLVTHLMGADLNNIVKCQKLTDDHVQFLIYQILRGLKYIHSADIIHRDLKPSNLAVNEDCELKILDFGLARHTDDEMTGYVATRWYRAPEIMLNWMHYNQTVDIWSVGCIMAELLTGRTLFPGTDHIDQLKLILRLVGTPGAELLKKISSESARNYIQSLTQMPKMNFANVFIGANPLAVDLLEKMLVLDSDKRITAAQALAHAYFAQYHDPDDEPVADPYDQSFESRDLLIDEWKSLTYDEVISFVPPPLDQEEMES
Mitogen-activated protein kinase kinase kinase 9, sequence (P80192 whole entry, looked up): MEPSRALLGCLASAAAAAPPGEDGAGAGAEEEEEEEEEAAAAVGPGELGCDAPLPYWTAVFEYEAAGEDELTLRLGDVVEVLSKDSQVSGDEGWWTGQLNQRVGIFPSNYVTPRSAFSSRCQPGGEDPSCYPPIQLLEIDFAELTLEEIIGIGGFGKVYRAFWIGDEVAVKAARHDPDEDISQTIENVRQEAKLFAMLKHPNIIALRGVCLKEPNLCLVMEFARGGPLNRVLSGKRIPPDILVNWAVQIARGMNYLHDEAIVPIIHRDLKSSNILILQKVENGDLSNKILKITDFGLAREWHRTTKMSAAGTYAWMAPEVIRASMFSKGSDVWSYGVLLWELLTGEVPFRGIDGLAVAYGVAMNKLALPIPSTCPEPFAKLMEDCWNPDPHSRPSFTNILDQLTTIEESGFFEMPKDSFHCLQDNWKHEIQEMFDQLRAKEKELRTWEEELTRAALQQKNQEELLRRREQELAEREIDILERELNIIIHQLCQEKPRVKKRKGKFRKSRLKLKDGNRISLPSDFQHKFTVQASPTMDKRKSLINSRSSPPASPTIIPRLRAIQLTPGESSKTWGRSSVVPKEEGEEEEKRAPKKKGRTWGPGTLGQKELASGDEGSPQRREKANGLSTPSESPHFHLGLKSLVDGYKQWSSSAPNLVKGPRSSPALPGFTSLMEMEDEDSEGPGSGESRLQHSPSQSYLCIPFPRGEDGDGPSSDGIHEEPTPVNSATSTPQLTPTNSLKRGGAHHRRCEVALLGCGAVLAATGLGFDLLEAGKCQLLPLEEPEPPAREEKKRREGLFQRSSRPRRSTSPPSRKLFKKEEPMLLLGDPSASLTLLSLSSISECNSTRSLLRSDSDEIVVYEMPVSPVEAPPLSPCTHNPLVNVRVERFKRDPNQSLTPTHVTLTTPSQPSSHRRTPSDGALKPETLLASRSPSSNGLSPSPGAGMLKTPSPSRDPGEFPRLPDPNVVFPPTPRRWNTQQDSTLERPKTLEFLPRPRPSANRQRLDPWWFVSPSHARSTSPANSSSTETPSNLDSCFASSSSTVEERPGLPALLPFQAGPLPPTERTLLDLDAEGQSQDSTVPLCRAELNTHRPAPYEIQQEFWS
Insulin-like growth factor 1 receptor (Homo sapiens), sequence (P08069 31-736 limits assumed): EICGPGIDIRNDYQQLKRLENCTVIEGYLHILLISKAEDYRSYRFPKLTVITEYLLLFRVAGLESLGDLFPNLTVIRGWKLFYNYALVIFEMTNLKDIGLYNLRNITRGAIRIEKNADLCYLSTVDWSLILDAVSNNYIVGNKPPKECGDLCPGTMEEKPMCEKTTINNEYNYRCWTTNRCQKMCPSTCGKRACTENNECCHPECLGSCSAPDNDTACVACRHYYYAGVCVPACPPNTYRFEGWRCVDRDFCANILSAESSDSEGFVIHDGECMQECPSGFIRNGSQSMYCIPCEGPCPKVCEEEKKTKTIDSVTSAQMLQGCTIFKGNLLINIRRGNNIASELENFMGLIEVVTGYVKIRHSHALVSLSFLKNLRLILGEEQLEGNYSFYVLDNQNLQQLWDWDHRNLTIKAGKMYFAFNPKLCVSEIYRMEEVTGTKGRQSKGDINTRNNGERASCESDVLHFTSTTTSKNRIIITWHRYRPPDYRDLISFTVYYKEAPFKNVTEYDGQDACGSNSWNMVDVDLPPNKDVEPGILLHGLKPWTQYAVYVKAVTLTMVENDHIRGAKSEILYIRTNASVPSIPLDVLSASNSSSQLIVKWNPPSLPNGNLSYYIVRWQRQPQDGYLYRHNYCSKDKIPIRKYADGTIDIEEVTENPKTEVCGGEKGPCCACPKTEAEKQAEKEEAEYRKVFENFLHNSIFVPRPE
Insulin-like growth factor 1 receptor (Homo sapiens), sequence (P08069 741-1367 limits assumed): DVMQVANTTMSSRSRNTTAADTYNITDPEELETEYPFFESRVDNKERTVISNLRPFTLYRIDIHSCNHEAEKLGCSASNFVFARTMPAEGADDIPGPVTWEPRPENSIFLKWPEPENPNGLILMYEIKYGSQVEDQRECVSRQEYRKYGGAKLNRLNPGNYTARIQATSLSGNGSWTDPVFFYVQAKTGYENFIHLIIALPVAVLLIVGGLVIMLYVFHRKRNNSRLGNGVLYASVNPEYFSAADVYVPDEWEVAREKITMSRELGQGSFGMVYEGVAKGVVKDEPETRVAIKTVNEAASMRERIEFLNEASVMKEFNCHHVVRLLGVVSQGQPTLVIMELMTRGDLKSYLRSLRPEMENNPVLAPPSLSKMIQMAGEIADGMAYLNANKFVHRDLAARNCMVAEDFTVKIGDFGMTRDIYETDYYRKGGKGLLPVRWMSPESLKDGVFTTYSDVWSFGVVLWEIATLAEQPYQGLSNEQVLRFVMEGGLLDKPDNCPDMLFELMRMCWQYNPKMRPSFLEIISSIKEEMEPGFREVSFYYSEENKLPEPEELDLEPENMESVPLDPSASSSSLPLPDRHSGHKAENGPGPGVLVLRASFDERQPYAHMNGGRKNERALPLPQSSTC
Mitogen-activated protein kinase kinase kinase 10, sequence (Q02779 whole entry, looked up): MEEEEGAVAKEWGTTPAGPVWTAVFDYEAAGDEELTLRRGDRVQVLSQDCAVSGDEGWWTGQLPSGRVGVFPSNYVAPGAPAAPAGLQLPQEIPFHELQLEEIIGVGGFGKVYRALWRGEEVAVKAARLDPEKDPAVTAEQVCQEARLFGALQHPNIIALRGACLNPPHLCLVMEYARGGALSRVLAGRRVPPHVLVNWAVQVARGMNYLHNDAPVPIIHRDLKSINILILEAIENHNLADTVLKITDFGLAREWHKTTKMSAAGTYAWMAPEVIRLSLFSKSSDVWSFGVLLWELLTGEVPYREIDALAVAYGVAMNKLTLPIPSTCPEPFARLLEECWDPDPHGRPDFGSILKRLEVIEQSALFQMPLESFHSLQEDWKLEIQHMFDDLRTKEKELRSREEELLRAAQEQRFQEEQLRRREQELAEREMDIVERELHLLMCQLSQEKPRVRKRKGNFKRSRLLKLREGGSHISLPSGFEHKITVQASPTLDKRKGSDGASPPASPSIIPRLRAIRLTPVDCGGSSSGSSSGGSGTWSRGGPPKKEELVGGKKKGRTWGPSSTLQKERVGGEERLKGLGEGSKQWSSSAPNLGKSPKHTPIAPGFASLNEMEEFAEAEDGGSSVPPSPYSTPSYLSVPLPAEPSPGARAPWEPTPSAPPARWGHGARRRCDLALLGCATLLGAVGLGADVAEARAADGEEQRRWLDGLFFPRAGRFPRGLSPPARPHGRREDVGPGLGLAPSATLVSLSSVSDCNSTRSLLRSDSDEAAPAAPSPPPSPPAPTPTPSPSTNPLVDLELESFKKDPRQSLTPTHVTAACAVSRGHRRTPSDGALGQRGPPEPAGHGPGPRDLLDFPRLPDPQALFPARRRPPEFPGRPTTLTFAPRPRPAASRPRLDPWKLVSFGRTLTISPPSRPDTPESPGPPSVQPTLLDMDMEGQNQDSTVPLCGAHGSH
High affinity nerve growth factor receptor, sequence (P04629 33-796 limits assumed): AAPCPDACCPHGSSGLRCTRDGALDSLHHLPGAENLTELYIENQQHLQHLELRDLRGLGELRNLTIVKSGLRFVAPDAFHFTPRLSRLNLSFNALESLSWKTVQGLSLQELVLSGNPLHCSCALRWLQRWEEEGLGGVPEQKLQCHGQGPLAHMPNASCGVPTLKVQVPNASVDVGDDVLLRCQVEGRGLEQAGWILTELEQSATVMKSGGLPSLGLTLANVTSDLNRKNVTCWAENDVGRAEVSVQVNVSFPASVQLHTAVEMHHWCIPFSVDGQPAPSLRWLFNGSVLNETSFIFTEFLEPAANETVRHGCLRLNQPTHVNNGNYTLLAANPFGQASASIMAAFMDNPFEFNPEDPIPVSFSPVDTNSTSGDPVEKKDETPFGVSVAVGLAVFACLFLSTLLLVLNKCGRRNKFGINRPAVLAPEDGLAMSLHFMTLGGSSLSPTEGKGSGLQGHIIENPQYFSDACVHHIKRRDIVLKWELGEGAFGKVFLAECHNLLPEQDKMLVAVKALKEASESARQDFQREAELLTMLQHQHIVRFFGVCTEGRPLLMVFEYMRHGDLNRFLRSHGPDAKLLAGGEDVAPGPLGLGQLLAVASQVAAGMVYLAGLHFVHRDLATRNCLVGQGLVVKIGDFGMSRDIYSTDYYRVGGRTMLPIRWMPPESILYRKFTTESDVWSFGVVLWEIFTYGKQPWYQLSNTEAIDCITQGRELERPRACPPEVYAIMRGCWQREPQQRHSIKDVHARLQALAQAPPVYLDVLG
Interleukin-1 receptor-associated kinase 4 (Homo sapiens), sequence (Q9NWZ3 whole entry): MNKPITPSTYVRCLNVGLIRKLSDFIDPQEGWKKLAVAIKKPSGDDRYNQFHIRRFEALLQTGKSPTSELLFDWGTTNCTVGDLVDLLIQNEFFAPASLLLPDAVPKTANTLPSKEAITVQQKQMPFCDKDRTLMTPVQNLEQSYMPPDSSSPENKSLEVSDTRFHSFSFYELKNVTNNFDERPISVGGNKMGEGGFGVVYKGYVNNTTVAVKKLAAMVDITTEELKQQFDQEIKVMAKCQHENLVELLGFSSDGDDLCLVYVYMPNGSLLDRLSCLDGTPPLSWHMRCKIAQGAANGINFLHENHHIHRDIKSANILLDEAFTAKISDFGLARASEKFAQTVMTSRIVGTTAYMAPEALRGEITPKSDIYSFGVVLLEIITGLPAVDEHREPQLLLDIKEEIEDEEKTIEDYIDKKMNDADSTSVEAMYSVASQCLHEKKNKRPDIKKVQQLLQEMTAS

N#Cc1ccnc(Nc2cc(C3CCN(C4COC4)CC3)n(C3CCCC3)n2)c1
inhibition [1]: 6.7% | Ki [2]: 42 nM | bioavailability [3]: 58% | clearance [4]: 34 mL/min/kg | inhibition [5]: Active | inhibition [6]: Active | inhibition [7]: 4.4% | inhibition [8]: 14.6% | inhibition [9]: 41.2% | inhibition [10]: 63.3% | inhibition [11]: 58.6% | inhibition [12]: 37% | inhibition [13]: 19.5% | inhibition [14]: 12.5% | inhibition [15]: 12.1% | IC50 [16]: 534 nM | IC50 [17]: > 5000 nM | IC50 [18]: > 10000 nM | inhibition [19]: 1.6% | Activity (HEK293): Non-toxic
